Active and inactive are the calls of the source.
Legend:
[1] = molecular target: T1, Histone acetyltransferase RTT109 (Saccharomyces cerevisiae (strain ATCC 204508 / S288c) (Baker's yeast), UniProt Q07794); test: Inhibition of Vps75-stimulated recombinant Saccharomyces cerevisiae histone acetyltransferase Rtt109 using Asf1-dH3-H4 as substrate assessed as coenzyme A production after 45 mins by CPM based HTS assay
T1 sequence (Q07794 whole entry): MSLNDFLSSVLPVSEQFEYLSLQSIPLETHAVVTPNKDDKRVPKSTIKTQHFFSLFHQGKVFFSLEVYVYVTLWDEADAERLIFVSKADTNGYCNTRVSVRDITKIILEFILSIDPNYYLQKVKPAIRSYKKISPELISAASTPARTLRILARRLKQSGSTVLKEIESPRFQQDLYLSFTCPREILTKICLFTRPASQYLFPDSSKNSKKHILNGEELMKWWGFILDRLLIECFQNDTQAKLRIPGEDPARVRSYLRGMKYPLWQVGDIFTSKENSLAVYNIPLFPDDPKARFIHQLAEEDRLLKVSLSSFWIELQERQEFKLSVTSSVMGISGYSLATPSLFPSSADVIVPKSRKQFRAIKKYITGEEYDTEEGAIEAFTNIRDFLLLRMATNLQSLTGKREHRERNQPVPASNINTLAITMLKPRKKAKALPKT
How it was run: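 Recombinant Rtt109–Vps75 at 50 nM, with Asf1–dH3–H4 as substrate and acetyl-CoA as acetyl donor. Buffer contained freshly prepared 0.01% Triton X-100. The CoA product was detected by fluorescence of its CPM adduct. Plates had Z′ ≥0.5. IC50 came from a four-parameter variable-slope fit.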

[2] = Fluorescence quenching assessed as fluorescence signal reduction at 10 uM after 10 mins; assay type: physicochemical
How it was run: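 CPM (20 μM final) and CoA (5 μM final) reacted to completion in assay buffer (stable plateau, usually ~5 min); adduct solution added to wells preplated with compound; shaken 5 min, equilibrated 5 min at room temperature; fluorescence intensity read as percent signal reduction versus DMSO controls. Flagged as quencher at >20% signal reduction at 10 μM final compound.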

[3] = Fluorescence quenching in HTS buffer assessed as fluorescence signal reduction at 10 uM after 10 mins; assay type: physicochemical
[4] = Fluorescence quenching in HTS buffer with […] CoA assessed as fluorescence signal reduction at 10 uM after 10 mins; assay type: physicochemical
[5] = Fluorescence quenching in HTS buffer with 20 uM 7-diethylamino-3-(4'-maleimidyl-phenyl)-4-methylcoumarin assessed as fluorescence signal reduction at 10 uM after 10 mins; assay type: physicochemical
[6] = molecular target: T2, Histone acetyltransferase RTT109 (Saccharomyces cerevisiae (strain ATCC 204508 / S288c) (Baker's yeast)) (UniProt Q07794); test: Inhibition of Vps75-stimulated recombinant Saccharomyces cerevisiae histone acetyltransferase Rtt109 assessed as H3K56 acetylated product at […] after 45 mins by Slot bolt inhibiton assay
T2 sequence (whole entry): T1 sequence (Q07794 whole entry)

[7] = molecular target: T2, Histone acetyltransferase RTT109 (Saccharomyces cerevisiae (strain ATCC 204508 / S288c) (Baker's yeast)); test: Inhibition of Vps75-stimulated recombinant Saccharomyces cerevisiae histone acetyltransferase Rtt109 assessed as H3K27 acetylated product at […] after 45 mins by Slot bolt inhibiton assay

| IC50 [1] | Compound | IC50 ([1]; read-out: IC50) | Activity [2] | Activity [3] | Activity [4] | Activity [5] | Activity [6] | Activity [7] |
| --- | --- | --- | --- | --- | --- | --- | --- | --- |
|  | [Cl-].c1ccc(C[n+]2sc(Nc3ccccc3)nc2-c2ccccc2)cc1 | 3.1 µM | Not Active | Not Active | Not Active | Not Active |  |  |
|  | COc1ccc(N2C(=O)CC(Sc3n[nH]c(-c4ccc(C)cc4)n3)C2=O)cc1 (centres undefined) | 10 µM | Not Active | Not Active | Not Active | Not Active | Active | Active |
|  | O=C1C=CC(=O)N1c1ccc(Oc2ccccc2)cc1 | 3 µM | Not Active | Not Active | Not Active | Not Active | Active | Active |
|  | O=C1CC(Sc2nc[nH]n2)C(=O)N1c1ccccc1 (centres undefined) | 15 µM | Not Active | Not Active | Not Active | Not Active | Active | Active |
|  | COc1ccc(-c2nnc(Sc3ccc([N+](=O)[O-])c4nonc34)[nH]2)cc1 | 2.3 µM | Not Active | Not Active | Not Active | Not Active | Active | Active |
|  | O=S(=O)(Nc1cc(Sc2nc3ccccc3s2)c(O)c2ccccc12)c1ccccc1 | 9.9 µM | Not Active | Not Active | Not Active | Not Active | Active | Active |
|  | Cc1ccc(S(=O)(=O)C[n+]2sc(N(c3ccccc3)c3ccccc3)nc2-c2ccccc2)cc1.[Br-] | 42 µM | Not Active | Not Active | Not Active | Not Active |  |  |
|  | O=C1CC(Sc2nncn2-c2ccccc2)C(=O)N1c1cc(Cl)cc(Cl)c1 (centres undefined) | 16 µM | Not Active | Not Active | Not Active | Not Active | Active | Active |
| Not Active | O=C(O)CSc1cc(NS(=O)(=O)c2cccc([N+](=O)[O-])c2)c2ccccc2c1O |  | Not Active | Not Active | Not Active | Active |  |  |
|  | [Br-].c1ccc(C[n+]2sc(Nc3ccccc3)nc2-c2ccccc2)cc1 | 3.1 µM | Not Active | Not Active | Not Active | Not Active |  |  |
| Not Active | CC(C)(C)c1ccc(S(=O)(=O)Nc2cc(SCC(=O)O)c(O)c3ccccc23)cc1 |  | Not Active | Not Active | Not Active | Active |  |  |
|  | Cc1ccc(S(=O)(=O)C[n+]2sc(N(c3ccccc3)c3ccccc3)nc2-c2ccccc2)cc1.[Cl-] | 26 µM | Not Active | Not Active | Not Active | Not Active |  |  |
| Not Active | CC(C)c1ccc(S(=O)(=O)Nc2cc(SCCC(=O)O)c(O)c3ccccc23)cc1 |  | Not Active | Not Active | Not Active | Active |  |  |
|  | O=C1C=CC(=O)N1c1ccc(Cl)cc1 |  | Not Active | Not Active | Not Active | Not Active | Active | Active |
|  | COc1cc(-c2nnc(SC3=CS(=O)(=O)c4ccccc43)o2)cc(OC)c1OC |  | Not Active | Not Active | Not Active | Not Active | Active | Active |

— ChEMBL document CHEMBL3414544, “PAINS in the assay: chemical mechanisms of assay interference and promiscuous enzymatic inhibition observed during a sulfhydryl-scavenging HTS” (J Med Chem, 2015)
